Measurements of several laboratories.
Protocols differ between the studies behind these lines.
Target: Phosphorylase b kinase gamma catalytic chain, liver/testis isoform (PHKG2, Homo sapiens, UniProt P15735)
One construct used (P15735 1-406): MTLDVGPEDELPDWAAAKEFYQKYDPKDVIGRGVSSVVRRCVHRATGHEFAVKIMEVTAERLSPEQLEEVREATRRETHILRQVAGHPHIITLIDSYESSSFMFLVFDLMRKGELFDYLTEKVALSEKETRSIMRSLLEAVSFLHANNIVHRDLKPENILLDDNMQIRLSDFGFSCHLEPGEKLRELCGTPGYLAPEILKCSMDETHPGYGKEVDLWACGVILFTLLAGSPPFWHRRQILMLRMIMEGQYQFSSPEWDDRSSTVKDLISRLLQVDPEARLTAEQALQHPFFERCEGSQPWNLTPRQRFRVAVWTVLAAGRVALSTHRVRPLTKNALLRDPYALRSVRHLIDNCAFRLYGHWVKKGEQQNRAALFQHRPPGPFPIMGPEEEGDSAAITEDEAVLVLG

Compound | assay | system | conditions | endpoint | value
O=C(Nc1cnn(-c2csc(C(=O)NC3COC3)c2)c1)Nc1ccccc1Cl | enzyme activity, inhibitor |  | 5 µM | remaining activity | 101%
Cc1cc(NC(=O)c2cccc3cc(-c4cccc5[nH]nc(N)c45)ccc23)ccc1F | enzyme activity, inhibitor |  | 0.1 µM | activity vs control | 87%
COc1cc(Cl)c(C(=O)N[C@@H](CN[C@H]2CC[C@@H](N)CC2)Cc2ccc(C#N)cc2)cc1-c1ccc(CN[C@H](C)c2ccc(C)cc2)o1 | enzyme activity, inhibitor |  | 1 µM | remaining activity | 103%
Cn1nc(C(F)(F)F)cc1-c1cnc(N2CCc3cc(S(=O)(=O)Nc4c(F)cc(Cl)cc4F)cc(N4CCCC4=O)c32)nc1 | cell-free assay, competition with immobilised ligand |  | 1 µM | remaining binding | 96%
CC(C)c1ccc(NC(=O)c2cccs2)c(-c2nc3ccccc3[nH]c2=O)c1 | enzyme activity, inhibitor |  | 1 µM | activity vs control | 96%
Cc1ccc(Nc2nccc(N(C)c3ccc4c(C)n(C)nc4c3)n2)cc1S(N)(=O)=O | enzyme activity, inhibitor |  | 0.3 µM | inhibition | -4%
Cc1ccc(C(=O)NCc2ccsc2)cc1C#Cc1cn(C(C)C)c2ncnc(N)c12 | enzyme activity, inhibitor |  | 1 µM | activity vs control | 110%
CC(C)(C)c1nc(-c2cccc(NS(=O)(=O)c3c(F)cccc3F)c2F)c(-c2ccnc(N)n2)s1 | enzyme activity, inhibitor, radiometric |  | 1 µM | remaining activity | 88%
CO[C@@H](C)c1c(Nc2ccc([C@H](N(C)C(=O)C3CCS(=O)(=O)CC3)C(F)(F)F)cc2)cnc2cc(Cl)nn12 | cell-free assay, competition with immobilised ligand |  | 1 µM | remaining binding | 96%
CNC(=O)c1cc(Oc2ccc(NC(=O)Nc3ccc(Cl)c(C(F)(F)F)c3)cc2)ccn1 | cell-free assay |  | 0.5 µM | remaining signal | 91.3%
CCCOc1ccc(OC)c(F)c1C(=O)c1ccc(C(=O)N[C@@H]2CNC[C@H]2NC(=O)c2ccc3[nH]ncc3c2)cc1 | enzyme activity, inhibitor |  | 10 µM | remaining activity | 51%
Oc1cccc(-c2nc(N3CCOCC3)c3oc4ncccc4c3n2)c1 | cell-free assay |  | 0.5 µM | remaining signal | 99.1%
COc1ccc2c(c1)O[C@H](c1ccc(OC)c(OC)c1)C[C@@H]2NC(=O)C1(c2ccc3c(c2)OC(F)(F)O3)CC1 | cell-free assay, competition with immobilised ligand |  | 1 µM | remaining binding | 93%
O=C1NC(=O)c2cc(Nc3ccc(F)cc3)c(Nc3ccc(F)cc3)cc21 | cell-free assay |  | 0.5 µM | remaining signal | 97.1%
CCC(=O)N[C@@H]1CC[C@H](C(=O)N(C)c2ccc(-c3nc4ccccc4o3)cc2)C1 | cell-free assay, competition with immobilised ligand |  | 1 µM | remaining binding | 100%
CCCS(=O)(=O)Nc1ccc(F)c(C(=O)c2c[nH]c3ncc(-c4ccc(Cl)cc4)cc23)c1F | enzyme activity, inhibitor |  | 1 µM | inhibition | < 10%
COCCOc1nc(-c2ccc(Cl)nc2)nc2c1CN(C(=O)c1ncn3ccccc13)CC2 | cell-free assay, competition with immobilised ligand |  | 0.1 µM | remaining binding | 100%
COc1ccc(COc2ccc(Cc3cnc(N)nc3N)cc2OC)cc1 | cell-free assay |  | 0.5 µM | remaining signal | 106%
CC(=O)N1CCC(c2ccc(C(=O)NC3=NCCN3)cc2C(F)(F)F)CC1 | cell-free assay, competition with immobilised ligand |  | 1 µM | remaining binding | 100%
CNc1cc(Oc2cc(C(=O)Nc3cc(N4CCN(C)CC4)cc(C(F)(F)F)c3)ccc2C)ncn1 | target engagement in cells, inhibitor, chemoproteomics | Huh-7 | 1 µM | inhibition | -18.1%
COc1cc2ncnc(Nc3ccc(Oc4ccccc4)cc3C)c2cc1OC | enzyme activity, inhibitor |  | 1 µM | inhibition | 0%
CCCCNc1ncc2c(-c3ccc(F)cc3)nn(C[C@H]3CC[C@H](N)CC3)c2n1 | target engagement in cells, inhibitor, chemoproteomics |  | 20 mM | inhibition | -3.3%
CCN(CC)c1ccc(C2=NNC(=O)CC2C)cc1[N+](=O)[O-] (stereo not drawn) | enzyme activity, inhibitor |  | 10 µM | remaining activity | 107%
O=C(Nc1cccnn1)N1CCC(=Cc2cccc(Oc3ccc(C(F)(F)F)cn3)c2)CC1 | cell-free assay, competition with immobilised ligand |  | 1 µM | remaining binding | 88%
CCN(CC)CCNC(=O)c1c(C)[nH]c(/C=C2\C(=O)Nc3ccc(F)cc32)c1C | enzyme activity, inhibitor |  | 10 µM | inhibition | 101%
CCCCN(CCCC)C(=O)CN1C[C@@H](c2cc(OC)c3c(c2)OCO3)[C@H](C(=O)O)[C@H]1CC(C)(C)CCC | cell-free assay, competition with immobilised ligand |  | 1 µM | remaining binding | 100%
N#CCCc1ccc2c(c1)-c1[nH]c3ccc([N+](=O)[O-])cc3c1CC(=O)N2 | cell-free assay |  | 0.5 µM | remaining signal | 99.1%
